Data published in ChEMBL document CHEMBL1287652, “QSAR modeling, synthesis and bioassay of diverse leukemia RPMI-8226 cell line active agents” (2010).

Experiment: Antitumor activity against human […] cells at 10 uM after 48 hrs by sulforhodamine B assay relative to control
Assay type: functional
Outline: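 NCI panel lines were grown in RPMI-1640 with 5% FBS and 2 mM L-glutamine and seeded at 5000–40,000 cells/well according to doubling time. After 24 h at 37 °C, 5% CO2, one dose from a DMSO stock was added for 48 h. Cells were TCA-fixed (10% final adherent, 16% suspension), SRB-stained and read at 515 nm. Percent growth is relative to untreated control.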

Row | SMILES | inhibition at 10 µM
1 | [3H]N1C(=O)[C@@]2(c3ccccc31)N(C)C[C@@H](c1ccc(Cl)cc1)[C@@]21Cc2ccccc2C1=O | 63.4%
2 | [3H]N1C(=O)[C@@]2(c3ccccc31)N(C)C[C@@H](c1cccs1)[C@@]21Cc2ccccc2C1=O | 10.9%
3 | CN1CCN(C(=O)/C(=C/c2ccccc2OCCOc2ccccc2/C=C(\NC(=O)c2ccccc2)C(=O)N2CCN(C)CC2)NC(=O)c2ccccc2)CC1 | 14.7%
4 | O=C(Nc1ccc(Cl)cc1)/C(=C/c1ccccc1OCCOc1ccccc1/C=C(\NC(=O)c1ccccc1)C(=O)Nc1ccc(Cl)cc1)NC(=O)c1ccccc1 | 6.03%
5 | [3H]C([3H])([3H])N1C(=O)[C@@]2(c3ccccc31)N(C)C[C@@H](c1cccs1)[C@@]21Cc2ccccc2C1=O | 12.1%
6 | COc1nc(-c2cccs2)cc2c1c(=O)oc1ccccc12 | 9.11%
7 | COc1ccc(Nc2nc(-c3ccccc3)cc(-c3ccc(Cl)cc3)c2C(=O)Nc2ccccc2)cc1 | 30%
8 | [3H]C([3H])([3H])N1C(=O)[C@@]2(c3ccccc31)N(C)C[C@@H](c1ccc(OC)cc1)[C@@]21Cc2ccccc2C1=O | 82.3%
9 | O=C(Nc1ccccc1)c1c(-c2ccc(Cl)cc2)cc(-c2ccccc2)nc1Nc1ccccc1 | 15%
10 | Cn1c(S)n[n+]2c(N)c(C#N)c(-c3ccc(N4CCOCC4)cc3)c(C#N)c12 | 11.9%
11 | CN1C/C(=C\c2cccs2)C(=O)[C@@]2(C1)[C@H](c1cccs1)CN(C)[C@]21C(=O)N(C)c2ccccc21 | 89.4%
12 | Nc1nc(-c2ccccc2)cc(-c2ccc(Cl)cc2)c1C(=O)Nc1ccccc1 | 46%
13 | O=C(Nc1ccccc1)c1c(-c2ccc(Cl)cc2)cc(-c2ccccc2)nc1N1CCCCC1 | 13%
14 | O=C(N/C(=C\c1ccccc1OCCOc1ccccc1/C=C(\NC(=O)c1ccccc1)C(=O)N1CCCCC1)C(=O)N1CCCCC1)c1ccccc1 | 18.3%
15 | Cc1ccc(NC(=O)c2c(-c3ccc(Cl)cc3)cc(-c3ccccc3)nc2N2CCOCC2)cc1 | 39%
16 | CCn1c(S)n[n+]2c(N)c(C#N)c(-c3ccc(N4CCOCC4)cc3)c(C#N)c12 | 24.9%
17 | O=C(Nc1ccc(Cl)c(Cl)c1)Nc1ccccc1SCCCSc1ccccc1NC(=O)Nc1ccc(Cl)c(Cl)c1 | 108%

Row | SMILES | inhibition at 10 µM
18 | CN1C/C(=C\c2ccc(Cl)cc2)C(=O)[C@@]2(C1)[C@H](c1ccc(Cl)cc1)CN(C)[C@]21C(=O)N(C)c2ccccc21 | 62%
19 | O=C1c2ccccc2SCC[C@@]12[C@H](c1cccs1)C(c1ccccc1)=NN2c1cccc(Cl)c1 | 29.8%
20 | O=C(N/C(=C\c1ccccc1OCCOc1ccccc1/C=C(\NC(=O)c1ccccc1)C(=O)N1CCOCC1)C(=O)N1CCOCC1)c1ccccc1 | 9.15%
21 | O=C(Nc1ccccc1)c1c(-c2ccc(Cl)cc2)cc(-c2ccccc2)nc1Nc1ccc(Cl)cc1 | 53%
22 | O=C1c2ccccc2SCC[C@@]12[C@H](c1ccc(Cl)cc1)C(c1ccccc1)=NN2c1cccc(Cl)c1 | 33.2%
23 | CN1C/C(=C\c2ccc(Cl)cc2)C(=O)[C@@]2(C1)[C@H](c1ccc(Cl)cc1)CN(C)[C@]21C(=O)Nc2ccccc21 | 61.5%
24 | Cc1ccc(NC(=O)c2c(-c3ccc(Cl)cc3)cc(-c3ccccc3)nc2Nc2ccc(Cl)cc2)cc1 | 58%
25 | COc1ccc(Nc2nc(-c3ccccc3)cc(-c3ccc(Cl)cc3)c2C(=O)Nc2ccc(C)cc2)cc1 | 79%
26 | Cc1ccc(NC(=O)c2c(-c3ccc(Cl)cc3)cc(-c3ccccc3)nc2N2CCCCC2)cc1 | 24%
27 | [3H]C([3H])([3H])N1C(=O)[C@@]2(c3ccccc31)N(C)C[C@@H](c1ccc(Cl)cc1)[C@@]21Cc2ccccc2C1=O | 86.6%
28 | COc1ccc([C@@H]2C(c3ccccc3)=NN(c3cccc(Cl)c3)[C@]23CCSc2ccccc2C3=O)cc1 | 34.3%
29 | O=C(Nc1ccccc1)c1c(-c2ccc(Cl)cc2)cc(-c2ccccc2)nc1N1CCOCC1 | 51%
30 | COc1ccc(/C=C2\CN(C)C[C@]3(C2=O)[C@H](c2ccc(OC)cc2)CN(C)[C@]32C(=O)Nc3ccccc32)cc1 | 79.3%
31 | [3H]N1C(=O)[C@@]2(c3ccccc31)N(C)C[C@@H](c1ccc(OC)cc1)[C@@]21Cc2ccccc2C1=O | 33.2%
32 | Cc1ccc(NC(=O)c2c(-c3ccc(Cl)cc3)cc(-c3ccccc3)nc2N)cc1 | 71%
33 | COc1ccc(-c2c3c([nH]c(=S)c2C#N)-c2ccccc2SCC3)cc1 | 0.96%
